Shown are actives, neighbours in structure and some others; about 2.3% of the full set was active somewhere.
PAFAH1B2 inh: PAFAH1B2 (human) inhibition | AID 492953 | P68402 | inhibition, % at 3.39 µM | recombinant PAFAH1B2, FP-rhodamine activity probe, fluorescence polarization | 340,000 compounds, 1.2% hits;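 active = inhibition above the mean of all tested compounds plus 3 SD, cut at about 24% in these data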;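 also: 0% = enzyme with DMSO and 100% = wells lacking PAFAH1B2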
Apaf-1 inh: human Apaf-1 inhibition; O14727; reconstituted apoptosome caspase-3 activity, DEVD-Rh110 fluorescence; inhibition, % at 20 µM; 330,000 compounds, 0.71% hits; active = inhibition of at least 40% at 20 µM;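 also: plate controls were DMSO wells for no effect and DEVD-CHO caspase inhibitor wells for full effect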
Target sequence (O14727 whole entry, looked up): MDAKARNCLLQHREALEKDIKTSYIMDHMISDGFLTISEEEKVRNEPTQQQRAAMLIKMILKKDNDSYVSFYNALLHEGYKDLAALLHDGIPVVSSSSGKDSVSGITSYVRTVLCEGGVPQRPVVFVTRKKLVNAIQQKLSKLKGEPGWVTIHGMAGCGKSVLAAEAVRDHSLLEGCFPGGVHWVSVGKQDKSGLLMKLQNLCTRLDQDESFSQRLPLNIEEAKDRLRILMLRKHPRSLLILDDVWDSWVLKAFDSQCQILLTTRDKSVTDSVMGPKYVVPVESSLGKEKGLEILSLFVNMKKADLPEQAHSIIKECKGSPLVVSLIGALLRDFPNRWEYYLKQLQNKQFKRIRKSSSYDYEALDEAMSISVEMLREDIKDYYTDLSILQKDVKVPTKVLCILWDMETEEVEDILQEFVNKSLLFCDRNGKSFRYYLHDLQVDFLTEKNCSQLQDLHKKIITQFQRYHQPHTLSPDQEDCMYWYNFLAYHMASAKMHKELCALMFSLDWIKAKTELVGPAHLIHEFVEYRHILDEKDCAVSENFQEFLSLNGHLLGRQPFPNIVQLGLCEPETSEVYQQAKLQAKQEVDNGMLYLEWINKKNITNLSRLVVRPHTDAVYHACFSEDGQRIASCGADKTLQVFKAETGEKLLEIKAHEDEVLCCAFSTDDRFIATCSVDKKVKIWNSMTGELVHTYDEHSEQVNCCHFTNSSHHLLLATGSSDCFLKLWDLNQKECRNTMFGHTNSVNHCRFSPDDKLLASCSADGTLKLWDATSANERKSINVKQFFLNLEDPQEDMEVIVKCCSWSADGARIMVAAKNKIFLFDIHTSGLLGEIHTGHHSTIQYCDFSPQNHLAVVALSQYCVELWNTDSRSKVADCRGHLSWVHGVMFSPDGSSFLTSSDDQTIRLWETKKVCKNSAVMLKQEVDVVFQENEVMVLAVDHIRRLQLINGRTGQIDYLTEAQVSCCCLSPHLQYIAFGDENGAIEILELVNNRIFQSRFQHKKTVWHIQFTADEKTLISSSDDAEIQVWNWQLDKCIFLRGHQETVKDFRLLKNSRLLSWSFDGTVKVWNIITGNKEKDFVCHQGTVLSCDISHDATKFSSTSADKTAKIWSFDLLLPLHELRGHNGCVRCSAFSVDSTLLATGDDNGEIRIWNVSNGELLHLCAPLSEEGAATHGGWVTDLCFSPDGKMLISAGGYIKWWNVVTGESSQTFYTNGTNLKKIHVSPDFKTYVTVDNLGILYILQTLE
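System: Apoptosome proteins | Medium: Hepes pH 7.5 with detergent and BSA | Also added: Cytochrome c trigger plus (Z-DEVD)2-Rh110 caspase-3 substrate | Incubation: 30 min compound preincubation, 50 min activation, room temperature | Detection: Rhodamine 110 fluorescence at Ex 480/Em 540 nm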
PAFAH2 FP inh: inhibitors of human PAFAH2; Q99487; recombinant PAFAH2, FP-rhodamine activity probe, fluorescence polarization; inhibition, % at 3.39 µM; 340,000 compounds, 0.99% hits;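 active = inhibition above the mean over all tested compounds plus 3 SD, cut at about 30% in these data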;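 also: inhibitors block probe labeling of enzyme so polarization drops; 0% = enzyme with DMSO and 100% = wells lacking PAFAH2 protein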
TDP2 absorb: blocks human TDP2 phosphodiesterase activity | AID 720702 | recombinant TDP2, T5PNP hydrolysis, p-nitrophenol absorbance 415 nm | 370,000 compounds, 0.34% hits | inhibition, % at 12.8 µM;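 active = inhibition above the mean of all tested compounds plus 3 SD, set per campaign, cut at about 25% in these data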;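 also: 0% = DMSO with enzyme and 100% = buffer with substrate but no TDP2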
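Read-out basis: percent inhibition. System: recombinant human TDP2. Buffer or medium: Mg2+-containing Tris-HCl buffer, pH 7.5. Repeats: single replicate. Timing: reaction 2 h, 37 °C. Benchmarks: high control without enzyme, low control DMSO plus TDP2. Probe or stimulus: 5 mM T5PNP. Doses: 12.8 µM only. Measured by: epi absorbance of p-nitrophenol freed from T5PNP by hydrolysis.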
PAFAH1B3 FP inh: inhibitors of human PAFAH1B3. 340,000 compounds, 0.28% hits. AID 492972. recombinant PAFAH1B3, FP-rhodamine probe, fluorescence polarization. inhibition, % at 3.39 µM;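 active = inhibition above the screen-wide average of all tested compounds plus 3 SD, cut at about 25% in these data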;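 also: 0% = enzyme with DMSO only and 100% = wells lacking PAFAH1B3 protein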
PAFAH2 confirm: PAFAH2 (human) inhibition, confirmed; recombinant PAFAH2, FP-rhodamine activity probe, fluorescence polarization; inhibition, % at 3.39 µM; shares compounds with PAFAH2 FP inh; 2,300 compounds, 65% hits;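 active = mean inhibition over three repeats above a set limit taken from the earlier primary screen, cut at about 30% in these data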;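 also: inhibitor blocks binding of rhodamine activity probe so polarization falls; 0% = enzyme with DMSO and 100% = wells lacking PAFAH2 protein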
Starred values were filed as active, the others as inactive; . = no result given.

SMILES | PAFAH1B2 inh | Apaf-1 inh | PAFAH2 FP inh | TDP2 absorb | PAFAH1B3 FP inh | PAFAH2 confirm
FC(F)(F)c1ccccc1NC(=S)OC1CCC12CCC(c1ccccc1)CC2 (stereo unspecified) | . | . | . | 2 | . | .
CC1CC1C(=O)OCC(=O)Nc1cccc(S(=O)(=O)NC2=NCCCCC2)c1 (stereo unspecified) | 4 | 3 | 34* | -5 | 6 | 20
COc1ccc(/C=C/C(=O)OCC(=O)Nc2ccc(Cl)cc2F)cc1S(=O)(=O)N1CCOCC1 | 3 | 10 | 73* | -1 | 4 | 48*
O=C(NCCOc1nc(N2CCCCC2)nc(N2CCOCC2)n1)Nc1ccccc1 | 1 | 6 | 0 | 1 | 1 | .
O=C(NC(=S)Nc1ccccc1N1CCOCC1)c1ccc(Br)cc1 | 3 | 10 | 9 | -3 | 9 | .
O=C(O)CCCN1C(=O)/C(=C\C(Cl)=C\c2ccccc2)SC1=S | 4 | . | 61* | -12 | 8 | 17
O=C(Nc1ccc(F)cc1)Nc1nc2ncccn2c1-c1ccc(F)cc1 | . | . | . | 6 | . | .
O=C(COC(=O)c1cccc(F)c1)Nc1ccc2c(c1)OCCO2 | 2 | 9 | 31* | -2 | 3 | 27
COc1ccc(/C=C/C(=O)OCC(=O)NCCC2=CCCCC2)cc1OC | -2 | 4 | 65* | 2 | -2 | 50*
CN(/N=C/c1cc([N+](=O)[O-])ccc1O)c1ccccc1 | 0 | -5 | 35* | 2 | 8 | 31*
CC1=NN(c2cccc([N+](=O)[O-])c2)C(=O)C1 | 7 | 37 | 4 | 7 | 20 | .
CCN(CC)C(=O)CC[C@@H]1CC[C@]2(CCCN(C(=O)c3ccno3)C2)O1 | . | . | . | 6 | . | .
CCc1ccc(S(=O)(=O)Nc2ccncc2)cc1 | 23 | 3 | 4 | 18 | 5 | .
O=C(COC(=O)c1ccc(O)cc1)NCCCc1ccccc1 | 3 | . | 32* | 16 | 2 | 22
COc1cc(/C=C/C(=O)OCC(=O)N2CCC(C)CC2)ccc1OCC#N | 1 | -2 | 42* | 7 | 9 | 22
COc1ccc(-c2cc(C(=O)Nc3cc(C)on3)no2)cc1OC | 1 | -14 | 62* | 7 | 10 | -3
CCOc1ncccc1C(=O)OCC(=O)c1ccc(F)cc1 | 7 | -4 | 20 | -5 | -1 | .
COCCN(CC1CCCN(C2Cc3ccccc3C2)C1)C(=O)c1cccc(C)c1 (stereo unspecified) | 2 | -2 | 32* | -15 | -3 | 19
O=C(COC(=O)c1cccs1)NC1CCCC1 | -1 | 0 | 81* | 13 | 1 | 74*
C[C@@H]1CN(c2ccc(N3CCN(C(=O)OC(C)(C)C)C[C@@H]3C)cc2C#N)CCN1Cc1ccccc1 | . | . | . | -1 | . | .
COc1cccc(C(=O)OCC(=O)Nc2cc(C)on2)c1OC | 2 | -3 | 74* | 5 | 7 | 52*
O=C(COC(=O)C1=COCCO1)Nc1ccc(Br)cc1Br | -1 | 11 | 58* | 0 | 4 | 46*
COC(=O)[C@]12C[C@H](CC(=O)NCCCCc3ccccc3)C(=O)N(CCC3=CCCCC3)C1=C[C@H](C(C)(C)C)O[C@@H]2C | . | . | . | 7 | . | .
CCOC(=O)c1ccc(CC(=O)c2ccc(O)cc2O)o1 | 1 | 11 | -3 | -2 | 0 | .
COC(=O)Cn1cnc2c(NC(=O)c3ccccc3)ncnc21 | . | . | . | -1 | . | .
COc1ccccc1/C=C/c1nc2ccc(OC(C)=O)cc2c(=O)o1 | 2 | 5 | 78* | -4 | 9 | 67*
O=C(COC(=O)C1CCC1)NC(=O)c1ccccc1 | 5 | 8 | 16 | 10 | 9 | .
CN(C)S(=O)(=O)c1cccc(NC(=O)COC(=O)/C=C/c2ccc(Br)o2)c1 | 0 | -16 | 40* | -5 | -3 | 35*
COc1ccc(/C=C(\CC(=O)O)c2nc3ccccc3s2)cc1O | 4 | -4 | -1 | 4 | 1 | .
NC(=O)c1ncn([C@@H]2O[C@H](C(=O)N[C@H](Cc3ccccc3)C(=O)N3CCN(CC(=O)Nc4ccccn4)CC3)[C@@H](O)[C@H]2O)n1 | . | . | . | -7 | . | .

Screening data deposited in PubChem BioAssay by several laboratories.
